These results are taken from ChEMBL document CHEMBL1156942, “Inhibitors of hepatitis C virus polymerase: synthesis and characterization of novel 2-oxy-6-fluoro-N-((S)-1-hydroxy-3-phenylpropan-2-yl)-benzamides” (Bioorg Med Chem Lett, 2010).

Calls of active or inactive are those of the source. The calls are words filed in the database; no cut-off is given here.

In general, IC50 refers to the concentration that gives 50% inhibition.

Test [1] concerns Hepatitis C virus. As to the kind of experiment: Inhibition of HCV Con1 NS5B polymerase. It counts as functional, Hepatitis C virus (isolate Con1). The settings on record: 1b. Summed up:
(§1)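 The buffer is 20 mM HEPES pH 7.3, 7.5 mM DTT, 10 mM MgCl2, 60 mM NaCl, RNasin, BSA, GTP/ATP/UTP, and CTP supplemented to 20 nM. It uses 100 nM heteropolymer RNA template and 0.25 mM trinucleotide initiator. Incubation is 2 h at room temperature, then stopped with EDTA, and filter-bound label is counted. IC50 comes from 10 twofold dilutions in duplicate, averaged over two separate weighings.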

Test [2] deals with Hepatitis C virus. The test is described as follows: Inhibition of HCV Con1 NS5B polymerase M414T mutant. The following applies: isolate Con1. It counts as functional, Hepacivirus hominis. In outline:
(§2)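 Mutant Con1 NS5B (Δ21) at 30 nM was run in a de novo initiation assay with 100 nM heteropolymer RNA template and 0.25 mM trinucleotide initiator. Incubation: RT, 2 h, stopped with EDTA. Read-out: filter-bound label. IC50 from 10 twofold dilutions in duplicate; means of duplicates on two weighings.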

Test [3] deals with Hepatitis C virus. The test is described as follows: Inhibition of HCV Con1 NS5B polymerase G554D mutant. It counts as functional, Hepacivirus hominis. The settings on record: isolate Con1. Summed up:
as §2

For test [4], the system named is Hepatitis C virus. As to the kind of experiment: Inhibition of HCV Con1 NS5B polymerase C316Y mutant. It counts as functional, Hepacivirus hominis. The settings on record: isolate Con1. Summed up:
as §2

Test [5] relates to Hepatitis C virus. As to the kind of experiment: Inhibition of HCV Con1 NS5B polymerase C316N mutant. In kind it is functional, Hepacivirus hominis. The following applies: isolate Con1. Summed up: as §2
For test [6], the system named is Hepatitis C virus. As to the kind of experiment: Inhibition of HCV 1a NS5B polymerase. It counts as functional, Hepatitis C virus subtype 1a. Summed up: as §1
In test [7] the test system is Hepatitis C virus genotype 2. The test is described as follows: Inhibition of HCV genotype 2 NS5B polymerase up to 200 uM.
Test [8] has as its system Hepatitis C virus. The test is described as follows: Selectivity ratio of IC50 for HCV Con1 NS5B polymerase C316Y mutant to IC50 for HCV 1b Con1 NS5B polymerase. In kind it is functional, Hepacivirus hominis, isolate Con1.
Test [9] deals with Hepatitis C virus. As to the kind of experiment: Selectivity ratio of IC50 for HCV Con1 NS5B polymerase M414T mutant to IC50 for HCV 1b Con1 NS5B polymerase. In kind it is functional, Hepacivirus hominis, isolate Con1.
Test [10] relates to Hepatitis C virus. As to the kind of experiment: Selectivity ratio of IC50 for HCV Con1 NS5B polymerase G554D mutant to IC50 for HCV 1b Con1 NS5B polymerase. In kind it is functional, Hepacivirus hominis, isolate Con1.
In test [11] the test system is Hepatitis C virus genotype 3. The test is described as follows: Inhibition of HCV genotype 3 NS5B polymerase up to 200 uM.
The test system of test [12] is Hepatitis C virus genotype 4. As to the kind of experiment: Inhibition of HCV genotype 4 NS5B polymerase up to 200 uM.

`O=C(COc1cccc(F)c1C(=O)NCCc1ccccc1)N[C@H](CO)Cc1ccccc1` gave an IC50 with Hepatitis C virus [1] of more than 20 µM.

In turn, `CC(C)(C)CCNC(=O)c1c(F)cccc1OCC(=O)N[C@H](CO)Cc1ccccc1` gave an IC50 in the test on Hepatitis C virus [1] of more than 20 µM. With `O=C(COc1cccc(F)c1C(=O)N1CCCC1)N[C@H](CO)Cc1ccccc1`, the half-inhibitory concentration (IC50) with Hepatitis C virus [1] was more than 20 µM. In turn, `CN(CCc1ccccc1)C(=O)c1c(F)cccc1OCC(=O)N[C@H](CO)Cc1ccccc1` yielded an IC50 in the test on Hepatitis C virus [1] of 20 µM.

`CCCN(CCC)C(=O)c1c(F)cccc1OCC(=O)N[C@H](CO)Cc1ccccc1` showed a half-maximal inhibitory concentration (IC50) in the test on Hepatitis C virus [1] of 2.7 µM. For `CNC(=O)c1c(-c2ccc(F)cc2)oc2cc(N(CCO)S(C)(=O)=O)c(C3CC3)cc12` [NESBUVIR], the IC50 came out at 0.06 µM in the test with Hepatitis C virus [2]; 0.05 µM in the test on Hepatitis C virus [3]; 2 µM with Hepatitis C virus [4]; 0.12 µM in the test with Hepatitis C virus [5]; 0.04 µM in the test with Hepatitis C virus [6]. The compound `O=C(COc1cccc(F)c1C(=O)NCCC1CCCCC1)N[C@H](CO)Cc1ccccc1` displayed an IC50 in the test on Hepatitis C virus [1] of more than 20 µM. Take `COC[C@H]1CCCN1C(=O)c1c(F)cccc1OCC(=O)N[C@H](CO)Cc1ccccc1`: in the test on Hepatitis C virus [1], the IC50 stood at 20 µM.

For `CC(C)(C)CC[C@@]1(C)CC(C2=NS(=O)(=O)c3cc(NS(C)(=O)=O)ccc3N2)=C(O)c2ccccc21`, the IC50 with Hepatitis C virus [2] turned out to be 0.004 µM; in the test with Hepatitis C virus [3] it was 0.3 µM; in the test with Hepatitis C virus [4] it was 0.008 µM; in the test with Hepatitis C virus [5], 0.004 µM; in the test on Hepatitis C virus [6] it was 0.003 µM. Compound `CCN(CCOC)C(=O)c1c(F)cccc1OCC(=O)N[C@H](CO)Cc1ccccc1` gave a concentration for half-maximal inhibition (IC50) with Hepatitis C virus [1] of 8 µM. Still for that read-out and setting: for `CCN(CC)C(=O)c1c(F)cccc1OCC(=O)N[C@H](CO)Cc1ccccc1` the value was 6 µM. On to `O=C(COc1cccc(F)c1C(=O)NCCC1=CCCCC1)N[C@H](CO)Cc1ccccc1`, for which the IC50 in the test with Hepatitis C virus [1] was determined as 4.3 µM. On to `C=CCN(CC=C)C(=O)c1c(F)cccc1OCC(=O)N[C@H](CO)Cc1ccccc1`, for which, in the test with Hepatitis C virus [1], the half-maximal inhibitory concentration (IC50) came to 2.2 µM.

Consider `COC[C@@H]1CCCN1C(=O)c1c(F)cccc1OCC(=O)N[C@H](CO)Cc1ccccc1`, for which 7.7 µM corresponded to half-maximal inhibition in the test with Hepatitis C virus [1] (IC50). With `CC(C)CCNC(=O)c1c(F)cccc1OCC(=O)N[C@H](CO)Cc1ccccc1`, the 50% inhibitory concentration (IC50) in the test on Hepatitis C virus [1] was more than 20 µM. `C[S+]([O-])CCNC(=O)c1c(F)cccc1OCC(=O)N[C@H](CO)Cc1ccccc1` (stereo partly specified) showed an IC50 in the test with Hepatitis C virus [1] of more than 20 µM. On the same count and under the same terms, as for `CCOCCN(CCOCC)C(=O)c1c(F)cccc1OCC(=O)N[C@H](CO)Cc1ccccc1`, the figure is more than 20 µM. `CCCN(C)C(=O)c1c(F)cccc1OCC(=O)N[C@H](CO)Cc1ccccc1` registered an IC50 with Hepatitis C virus [1] of 6 µM. Still for that read-out and setting: for `CCCCN(CC)C(=O)c1c(F)cccc1OCC(=O)N[C@H](CO)Cc1ccccc1` the value was 0.47 µM. On the same count and under the same terms, for `O=C(COc1cccc(F)c1C(=O)N[C@H](CO)Cc1ccccc1)NCCC1=CCCCC1` the value was more than 20 µM; for `CCN(C(=O)c1c(F)cccc1OCC(=O)N[C@H](CO)Cc1ccccc1)C(C)C`, 7 µM. Compound `CCOc1cc(CCNC(=O)c2c(F)cccc2OCC(=O)N[C@H](CO)Cc2ccccc2)ccc1OC` gave a half-inhibitory concentration (IC50) in the test with Hepatitis C virus [1] of more than 20 µM. For `CCCN(CCOC)C(=O)c1c(F)cccc1OCC(=O)N[C@H](CO)Cc1ccccc1`, the IC50 with Hepatitis C virus [1] was found to be 17 µM. Take `COC(=O)[C@H](c1ccccc1)N(C)C(=O)c1c(F)cccc1OCC(=O)N[C@H](CO)Cc1ccccc1`: it took 4.6 µM to reach half-maximal inhibition in the test with Hepatitis C virus [1] (IC50). On the same count and under the same terms, for `CC1CCN(C(=O)c2c(F)cccc2OCC(=O)N[C@H](CO)Cc2ccccc2)CC1` the value was 2.3 µM; for `CC(C)CCN(C)C(=O)c1c(F)cccc1OCC(=O)N[C@H](CO)Cc1ccccc1`, 0.47 µM. As to `O=C(COc1cccc(F)c1C(=O)NCCCCO)N[C@H](CO)Cc1ccccc1`, in the test with Hepatitis C virus [1], the 50% inhibitory concentration (IC50) is more than 20 µM. In turn, `COC[C@H](Cc1ccccc1)NC(=O)COc1cccc(F)c1C(=O)NCCC1=CCCCC1` showed a concentration for half-maximal inhibition (IC50) in the test with Hepatitis C virus [1] of more than 20 µM. `O=C(COc1cccc(F)c1C(=O)N1CCCC1Cc1ccccn1)N[C@H](CO)Cc1ccccc1` (stereo partly specified): in the test on Hepatitis C virus [1], the IC50 was more than 20 µM. Same read-out and setting: as for `COCCN(C(=O)c1c(F)cccc1OCC(=O)N[C@H](CO)Cc1ccccc1)C(C)C`, the figure is 6 µM; as for `O=C(COc1cccc(F)c1C(=O)N1CCCCCC1)N[C@H](CO)Cc1ccccc1`, 2.6 µM. Regarding `CCCCNC(=O)c1c(F)cccc1OCC(=O)N[C@H](CO)Cc1ccccc1`, in the test on Hepatitis C virus [1], the half-maximal inhibitory concentration (IC50) is more than 20 µM. For the compound `O=C(COc1cccc(F)c1C(=O)N1CCCC1c1cccc(Cl)c1)N[C@H](CO)Cc1ccccc1` (stereo partly specified), half-maximal inhibition with Hepatitis C virus [1] (IC50) was put at 1.9 µM. In the test with Hepatitis C virus [1], `O=C(COc1cccc(F)c1C(=O)N1CCC(c2ccccc2)C1)N[C@H](CO)Cc1ccccc1` (stereo partly specified) had a half-inhibitory concentration (IC50) of 10 µM. `CCCCN(C)C(=O)c1c(F)cccc1OCC(=O)N[C@H](CO)Cc1ccccc1`: the inhibition entry in test [7], in test [11] and in [12] was “inactive” in each case. Moreover, the results for the “Ratio IC50” value in the test on Hepatitis C virus [8], in the test with Hepatitis C virus [9] and with Hepatitis C virus [10] were 100, 10 and 150, respectively. Moreover, the IC50 with Hepatitis C virus [2] came out at 10 µM; in the test on Hepatitis C virus [3], 120 µM; in the test with Hepatitis C virus [4] it was 90 µM; with Hepatitis C virus [5] it was 0.9 µM; in the test on Hepatitis C virus [6] it was 43 µM.

`O=C(COc1cccc(F)c1C(=O)N1CCCC1C1CCCCC1)N[C@H](CO)Cc1ccccc1` (stereo partly specified) came in with a half-inhibitory concentration (IC50) with Hepatitis C virus [1] of 4 µM. Compound `O=C(COc1cccc(F)c1C(=O)NCCC1=CCCCC1)N[C@@H](CO)Cc1ccccc1` came in with an IC50 in the test with Hepatitis C virus [1] of more than 20 µM. `COCCNC(=O)c1c(F)cccc1OCC(=O)N[C@H](CO)Cc1ccccc1`: the IC50 with Hepatitis C virus [1] is more than 20 µM.

As to `COC(=O)[C@@H](Cc1ccccc1)N(C)C(=O)c1c(F)cccc1OCC(=O)N[C@H](CO)Cc1ccccc1`, in the test with Hepatitis C virus [1], 4.3 µM corresponded to half-maximal inhibition (IC50).

`CCCN(CC1CC1)C(=O)c1c(F)cccc1OCC(=O)N[C@H](CO)Cc1ccccc1` came in with an IC50 in the test with Hepatitis C virus [1] of 2.6 µM. In turn, `CCCN(CC)C(=O)c1c(F)cccc1OCC(=O)N[C@H](CO)Cc1ccccc1` came in with an IC50 in the test with Hepatitis C virus [1] of 2.3 µM.

For `C[C@H](c1ccccc1)N(C)C(=O)c1c(F)cccc1OCC(=O)N[C@H](CO)Cc1ccccc1`, in the test on Hepatitis C virus [1], the 50% inhibitory concentration (IC50) amounted to 0.43 µM. The compound `O=C(COc1cccc(F)c1C(=O)N1CCCCC1)N[C@H](CO)Cc1ccccc1` came in with an IC50 in the test with Hepatitis C virus [1] of more than 20 µM.
